Laboratory results reported in ChEMBL document CHEMBL1141378, “Structures of steroidal alkaloid oligoglycosides, robeneosides A and B, and antidiabetogenic constituents from the Brazilian medicinal plant Solanum lycocarpum” (2007).

Key:
[1] = system: Rattus norvegicus; assay: Inhibition of increase in serum glucose level in sucrose-loaded Wistar rat at 125 mg/kg, po after 0.5 hrs; type: functional
Summary of the method: (§1)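 Male Wistar rats (about 130-150 g) fasted 20-24 h, water allowed. Test sample suspended in 5% acacia solution, given orally at 10 mL/kg; controls get vehicle. Thirty minutes later, 20% (w/v) sucrose at 5 mL/kg po (water for the normal group). Serum taken 0.5, 1 and 2 h after loading; glucose measured by glucose-oxidase method. Means ± SEM; one-way ANOVA with Dunnett's test.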

[2] = system: Rattus norvegicus; assay: Inhibition of increase in serum glucose level in sucrose-loaded Wistar rat at 125 mg/kg, po after 1 hr; type: functional; summary of the method: as §1
[3] = system: Rattus norvegicus; assay: Inhibition of increase in serum glucose level in sucrose-loaded Wistar rat at 125 mg/kg, po after 2 hrs; type: functional; summary of the method: as §1
[4] = system: Rattus norvegicus; assay: Inhibition of increase in serum glucose level in sucrose-loaded Wistar rat at 500 mg/kg, po after 0.5 hrs; type: functional; summary of the method: as §1
[5] = system: Rattus norvegicus; assay: Inhibition of increase in serum glucose level in sucrose-loaded Wistar rat at 500 mg/kg, po after 1 hr; type: functional; summary of the method: as §1
[6] = system: Rattus norvegicus; assay: Inhibition of increase in serum glucose level in sucrose-loaded Wistar rat at 500 mg/kg, po after 2 hrs; type: functional; summary of the method: as §1
[7] = system: Rattus norvegicus; assay: Inhibition of increase in serum glucose level in sucrose-loaded Wistar rat at 50 mg/kg, po after 2 hrs; type: functional; summary of the method: as §1
[8] = system: Rattus norvegicus; assay: Inhibition of increase in serum glucose level in sucrose-loaded Wistar rat at 100 mg/kg, po after 2 hrs; type: functional; summary of the method: as §1
[9] = system: Mus musculus; assay: Suppression of gastric emptying in CMC-Na-loaded mouse at 25 mg/kg, po after 30 mins; type: functional, Stomach
Summary of the method: (§2)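 Male ddY mice (about 30-32 g) fasted 20-24 h, dosed orally in 5% acacia (10 mL/kg) 30 min before an intragastric meal of 1.5% CMC-Na with 0.05% phenol red (0.5 mL/mouse). Killed 30 min later; stomach homogenized in 0.1 M NaOH, TCA-deproteinized, alkalinized, read at 560 nm. Emptying % calculated against mice killed immediately after the meal. Means ± SEM, Dunnett's test.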

[10] = system: Mus musculus; assay: Suppression of gastric emptying in CMC-Na-loaded mouse at 50 mg/kg, po after 30 mins; type: functional, Stomach; summary of the method: as §2
[11] = system: Rattus norvegicus; assay: Inhibition of increase in serum glucose level in sucrose-loaded Wistar rat at 25 mg/kg, po after 0.5 hrs; type: functional; summary of the method: as §1
[12] = system: Rattus norvegicus; assay: Inhibition of increase in serum glucose level in sucrose-loaded Wistar rat at 50 mg/kg, po after 0.5 hrs; type: functional; summary of the method: as §1
[13] = system: Rattus norvegicus; assay: Inhibition of increase in serum glucose level in sucrose-loaded Wistar rat at 100 mg/kg, po after 0.5 hrs; type: functional; summary of the method: as §1
[14] = system: Rattus norvegicus; assay: Inhibition of increase in serum glucose level in sucrose-loaded Wistar rat at 25 mg/kg, po after 1 hr; type: functional; summary of the method: as §1
[15] = system: Rattus norvegicus; assay: Inhibition of increase in serum glucose level in sucrose-loaded Wistar rat at 50 mg/kg, po after 1 hr; type: functional; summary of the method: as §1
[16] = system: Rattus norvegicus; assay: Inhibition of increase in serum glucose level in sucrose-loaded Wistar rat at 100 mg/kg, po after 1 hr; type: functional; summary of the method: as §1
[17] = system: Rattus norvegicus; assay: Inhibition of increase in serum glucose level in sucrose-loaded Wistar rat at 25 mg/kg, po after 2 hrs; type: functional; summary of the method: as §1
[18] = system: Rattus norvegicus; assay: Inhibition of increase in serum glucose level in sucrose-loaded Wistar rat at 12.5 mg/kg, po after 0.5 hrs; type: functional; summary of the method: as §1
[19] = system: Rattus norvegicus; assay: Inhibition of increase in serum glucose level in sucrose-loaded Wistar rat at 12.5 mg/kg, po after 1hr; type: functional; summary of the method: as §1
[20] = system: Rattus norvegicus; assay: Inhibition of increase in serum glucose level in sucrose-loaded Wistar rat at 12.5 mg/kg, po after 2 hrs; type: functional; summary of the method: as §1

Compound	Activity [1]	Activity [2]	Activity [3]	Activity [4]	Activity [5]	Activity [6]	Activity [7]	Activity [8]	Activity [9]	Activity [10]	Activity [11]	Activity [12]	Activity [13]	Activity [14]	Activity [15]	Activity [16]	Activity [17]	Activity [18]	Activity [19]	Activity [20]
CN(C)C(=N)NC(=N)N [METFORMIN]	134.8 mg/dL	136 mg/dL	115.5 mg/dL	113.1 mg/dL	105.6 mg/dL	119.8 mg/dL	–	–	–	–	–	–	–	–	–	–	–	–	–	–
C[C@@H]1CC[C@@]2(NC1)O[C@H]1C[C@H]3[C@@H]4CC=C5C[C@@H](O[C@@H]6O[C@H](CO)[C@@H](O[C@@H]7O[C@@H](C)[C@H](O)[C@@H](O)[C@H]7O)[C@H](O)[C@H]6O[C@@H]6O[C@@H](C)[C@H](O)[C@@H](O)[C@H]6O)CC[C@]5(C)[C@H]4CC[C@]3(C)[C@H]1[C@@H]2C [SOLAMARGINE]	–	–	–	–	–	–	118.7 mg/dL	122.3 mg/dL	73.7%	58.4%	141.7 mg/dL	124.3 mg/dL	118.5 mg/dL	139.9 mg/dL	117.1 mg/dL	116.6 mg/dL	133.7 mg/dL	–	–	–
C[C@@H]1CC[C@@]2(NC1)O[C@H]1C[C@H]3[C@@H]4CC=C5C[C@@H](O[C@@H]6O[C@H](CO)[C@H](O)[C@H](O[C@@H]7O[C@H](CO)[C@@H](O)[C@H](O)[C@H]7O)[C@H]6O[C@@H]6O[C@@H](C)[C@H](O)[C@@H](O)[C@H]6O)CC[C@]5(C)[C@H]4CC[C@]3(C)[C@H]1[C@@H]2C [SOLASONINE]	–	–	–	–	–	–	135.4 mg/dL	121.9 mg/dL	75.4%	74.8%	158.8 mg/dL	132.7 mg/dL	124.7 mg/dL	157.6 mg/dL	136.7 mg/dL	122.4 mg/dL	129.5 mg/dL	–	–	–
CCCCNC(=O)NS(=O)(=O)c1ccc(C)cc1 [TOLBUTAMIDE]	–	–	–	–	–	–	–	–	–	–	138.1 mg/dL	–	–	106.3 mg/dL	–	–	99.5 mg/dL	152.6 mg/dL	130.5 mg/dL	114.9 mg/dL
